proCasp3 act – procaspase-3 (human) activation | recombinant procaspase-3 D3A, Ac-DEVD-pNA absorbance 405 nm | activation, % at 8.5 µM | 330,000 compounds, 0.11% hits;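 active = activation above the mean of all tested compounds plus 3 SD, cut at about 21% in these data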
Target sequence (P42574 whole entry D9A/D28A/D175A): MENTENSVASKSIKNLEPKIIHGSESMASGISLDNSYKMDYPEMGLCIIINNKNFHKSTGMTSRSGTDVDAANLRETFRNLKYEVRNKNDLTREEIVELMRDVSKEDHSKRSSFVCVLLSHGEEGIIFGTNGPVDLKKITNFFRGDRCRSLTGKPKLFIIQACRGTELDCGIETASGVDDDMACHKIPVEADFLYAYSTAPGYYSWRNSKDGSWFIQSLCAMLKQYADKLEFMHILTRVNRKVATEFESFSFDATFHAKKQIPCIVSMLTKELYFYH
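Assay system: Procaspase-3 D3A mutant, all three cleavage aspartates alanine. Buffer or medium: Zinc-free HEPES saline buffer with Triton X-100. Times: 1 h compound preincubation, 2 h substrate hydrolysis at 25 °C. Measured by: 405 nm absorbance of p-nitroaniline, reads at 0 and 120 min. Read-out basis: percent activation relative to control range. Replicates: singlicate.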
procasp7 counter – counter-screen: procaspase-7 (human) activation; P55210; recombinant procaspase-7, Ac-DEVD-pNA absorbance 405 nm; D23A/D198A/D206A triple mutant, cannot self-cleave; scale: DMSO 0, 5 µM enzyme 100; 330,000 compounds, 0.093% hits; AID 463210; activation, % at 8.5 µM;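 active = percent activation above the screen-wide mean plus 3 SD, cut at about 25% in these data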
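Assay system: Uncleavable procaspase-7 mutant enzyme | Input: 2 µM procaspase-7 mutant as dispensed | Timing: 1 h compound preincubation, 2 h substrate cleavage, 25 °C | Repeats: One well per compound | Control set: DMSO wells as 0%, DMSO with 5 µM added PC-7 as 100% | Technique: Epi-absorbance of released pNA at 405 nm, two timepoints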
Fam108B counter – counter-screen for RBBP9 inhibitors: inhibitors of mouse Fam108B | 300,000 compounds, 0.33% hits | inhibition, % at 9.51 µM | recombinant Fam108B, FP-Rh probe fluorescence polarization | AID 1947;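 active = inhibition above the screen mean inhibition plus 3 SD, computed separately per campaign, cut at about 18% in these data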;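 also: inhibitors lower polarization as less probe binds the enzyme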
PME-1 primary – blocks human protein phosphatase methylesterase 1 | recombinant PME-1, FP-Rh probe fluorescence polarization | Q9Y570 | 320,000 compounds, 0.53% hits | inhibition, % at 5.9 µM;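 active = inhibition above the campaign mean of all compounds plus 3 SD, cut at about 26% in these data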;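 also: competitive labeling of PME-1 active site by serine hydrolase directed probe; inhibitors block probe labeling so polarization falls and inhibition rises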
LYPLA1 counter – LYPLA1 (human) inhibition in PME1 counter-screen | O75608 | recombinant LYPLA1, FP-Rh probe fluorescence polarization | inhibition, % at 5.9 µM | 320,000 compounds, 0.16% hits;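 active = inhibition above the mean of all tested compounds plus 3 SD, set per campaign, cut at about 14% in these data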;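 also: inhibitors block serine hydrolase probe labeling of LYPLA1 so polarization falls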
LYPLA2 counter – blocks human lysophospholipase 2, a PME1 counter-screen. O95372. recombinant LYPLA2, FP-Rh probe fluorescence polarization. inhibition, % at 5.9 µM. 320,000 compounds, 0.38% hits. AID 2177;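 active = inhibition above the screen-wide mean plus 3 SD, limit set per campaign, cut at about 26% in these data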
Target sequence (O95372 whole entry, looked up): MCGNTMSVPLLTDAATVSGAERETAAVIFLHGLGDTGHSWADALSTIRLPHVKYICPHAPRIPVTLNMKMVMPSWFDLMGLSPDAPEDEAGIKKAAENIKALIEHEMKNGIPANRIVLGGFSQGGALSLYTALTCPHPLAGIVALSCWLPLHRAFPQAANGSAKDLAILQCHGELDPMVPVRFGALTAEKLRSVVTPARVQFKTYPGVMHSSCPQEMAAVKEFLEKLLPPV
Fam108b inh conf – confirmation of mouse Fam108b serine hydrolase inhibitors; 930 compounds, 44% hits; inhibition, % at 9.51 µM; shares compounds with Fam108B counter; recombinant Fam108b, FP-Rh probe fluorescence polarization;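 active = inhibition above a limit from the primary screen, the mean over all compounds plus 3 SD, cut at about 19% in these data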;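 also: inhibitors free the probe so polarization falls as inhibition rises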
Fam108b ABPP HTS – inhibits mouse Fam108b in gel-based ABPP. AID 588649. inhibition, % at 20 µM. recombinant Fam108b, fluorophosphonate probe. shares compounds with Fam108B counter. 260 compounds, 44% hits; in the data active = inhibition above about 40%
Hits are given with their value; . = inactive; / = no result given. Sampled rows, rich in hits. Any-hit rate of the full collection: about 1%.

SMILES | proCasp3 act | procasp7 counter | Fam108B counter | PME-1 primary | LYPLA1 counter | LYPLA2 counter | Fam108b inh conf | others
CC1CN(S(=O)(=O)c2cc(C(=O)NC(C)c3cccnc3)ccc2Cl)CC(C)O1 (stereo not given) | . | . | / | / | / | / | /
CCOCCc1nn2c(=O)cc(CSCC(=O)Nc3ccccc3)nc2s1 | . | . | . | . | . | . | /
COc1cc(-c2ccc3oc(-c4cccc(C)c4)c(C#CC4(O)CCCCC4)c3c2)cc(OC)c1OC | . | . | / | / | / | / | /
Cc1cc(=O)oc2c(C)c(OCC(=O)N3CCN(c4ccccc4)CC3)ccc12 | . | . | . | . | . | . | /
Cc1cc(C)nc(SCc2ccc(C(=O)NN=Cc3cccc(O)c3O)cc2)n1 | / | / | / | / | / | / | / | Fam108b ABPP HTS=90.0
Cc1nc2scc(-c3ccccc3)c2c(=O)n1N | . | . | . | . | . | . | /
CC(=O)C1=C(C)Nc2ncnn2C1c1ccccc1F (stereo not given) | . | . | . | . | . | . | /
Oc1c(Br)cc(C=Nc2ccc3nc(-c4ccccc4)[nH]c3c2)c(O)c1Br | . | . | 33 | 35 | . | . | .
Cc1cc(C)nc(SCc2ccc(C(=O)N/N=C/c3cccc(O)c3O)cc2)n1 | . | . | 49.5 | 26.2 | . | . | 81.8
Cc1ccc(C)c(Oc2coc3cc(OC(=O)c4cccs4)ccc3c2=O)c1 | . | . | . | . | . | . | /
N#C/C(=N\Nc1cccc([N+](=O)[O-])c1)C(=O)c1ccc(Br)cc1 | . | . | 27 | 29 | . | . | 26
COc1ccccc1NC(=O)Cn1ncc2c1-c1ccccc1OC2 | . | . | . | . | . | . | /
COc1ccc(-c2nc(-c3ccccc3)c(-c3cc([N+](=O)[O-])ccc3C)[nH]2)cc1O | . | . | 28 | 39 | . | . | .
CCCCn1c(=O)nc2n(-c3ccc(OC)cc3)c3ccccc3cc-2c1=O | . | . | 42 | . | . | . | .
COc1cc2c(cc1OC)CN(C(=O)c1sc(-c3cnccn3)nc1C)CC2 | . | . | . | . | . | . | /
COc1cccc(/C=N/Nc2snc(SC)c2C#N)c1 | . | . | . | . | . | . | /
CC(C)(O)c1cc2ccc(C#Cc3ccsc3)cc2c(=O)o1 | . | . | / | . | . | . | /
c1coc(C2Nc3cccc4cccc(c34)N2)c1 | . | . | 22.1 | . | . | . | 18.3
CSc1nc(N)nc2c1ncn2CC(=O)Nc1ccc(C)c(C)c1 | . | . | / | / | / | / | /
O=C(Oc1ccccc1Cl)C1CCN(C(=O)c2ccc(F)cc2)CC1 | . | . | . | . | . | . | /
O=C(COc1cccc(Cl)c1)Nc1ccccc1N1CCCCC1 | . | . | . | . | . | . | /
CCCSc1nnc(NC(=O)c2ccco2)s1 | . | . | . | . | . | . | /
CC(=O)Nc1ccc(NC(=O)c2cc([N+](=O)[O-])cc([N+](=O)[O-])c2)cc1 | . | . | . | . | . | . | /
COC(=O)C[C@H](NC(=O)Cn1cnc2c(NCc3ccccc3)ncnc21)C(=O)OC | . | . | / | / | / | / | /
Cc1ccc(C(C)C)c(OCc2ccc(C(=O)N/N=C/c3ccc(O)cc3O)cc2)c1 | . | . | 28 | 35 | . | . | .
SMILES | proCasp3 act | procasp7 counter | Fam108B counter | PME-1 primary | LYPLA1 counter | LYPLA2 counter | Fam108b inh conf | others
O=C(NN=Cc1cc(Cl)c(O)c(Cl)c1)c1cc2c(ccc3ccccc32)o1 | / | / | / | / | / | / | / | Fam108b ABPP HTS=.
Fc1ccc(C2Nc3cccc4cccc(c34)N2)cc1 | . | . | 33.4 | . | . | . | .
O=C1/C(=C/C=C/c2ccco2)SC(=S)N1NS(=O)(=O)c1ccccc1 | . | . | 52.6 | . | . | . | .
Cc1ccc(NC(=O)c2ccc(Nc3c([N+](=O)[O-])cc([N+](=O)[O-])cc3[N+](=O)[O-])cc2)cc1 | . | . | 22 | 36 | . | . | .
Cc1[nH]c2c(C)cccc2c1CCNC(=O)c1ccc2c(c1[N+](=O)[O-])C(=O)c1ccccc1C2=O | . | . | 23.5 | 31.2 | . | . | 30.3 | Fam108b ABPP HTS=60.0
Cc1nc2scc(-c3ccccc3)c2c(=O)o1 | . | . | 34 | . | . | . | 61 | Fam108b ABPP HTS=85
C=Cc1c(C)c2cc3[nH]c(cc4nc(cc5nc(cc1[nH]2)C(C)=C5CCC(=O)O)C(CCC(=O)O)=C4C)c(C)c3C=C | . | . | 46.5 | . | . | . | 44.1 | Fam108b ABPP HTS=.
Cc1cc(N/N=C/c2ccc(O)c(C)c2O)nc(-c2ccccc2O)n1 | . | . | 43 | 62 | . | . | .
Oc1ccc(/C=N/Nc2nc(-c3cccnc3)nc3ccccc23)c(O)c1 | . | . | 52 | 52 | . | . | .
CSc1nc(NCCOCCO)c2sc3nc(-c4ccco4)c4c(c3c2n1)CCC4 | . | . | 29 | . | . | . | .
N#Cc1cccc(NC(=O)CSc2ccc3c4c(cccc24)C(=O)c2ccccc2-3)c1 | . | . | 35 | . | . | . | 21
O=C(Nc1ccc(N2CCCCC2)c(Cl)c1)c1ccc(N2CCOCC2)c([N+](=O)[O-])c1 | . | . | 18.6 | . | . | . | .
COc1ccc(CNC(=O)c2ccc(N3CCC4(CC3)CC(c3ccc(Cl)cc3)=NO4)c(NC(=O)Cc3ccc(F)cc3)c2)cc1 | . | . | / | / | / | / | /
COc1cc(S(=O)(=O)N2CCN(Cc3ccc4c(c3)OCO4)CC2)ccc1NC(C)=O | . | . | / | / | / | / | /
COc1cc(C(=O)OCC(=O)N2CC(C)OC(C)C2)cc(OC)c1OC (stereo not given) | . | . | . | . | . | . | /
COc1ccc(NC(=O)CC2SC3=NCCN3C2=O)cc1 (stereo not given) | . | . | . | . | . | . | /
O=C1OCCN1C(=O)[C@H]1[C@H](c2ccccc2)C(c2cccc(Cl)c2)=NN1c1ccc(Br)cc1 | . | . | / | / | / | / | /
CCn1c2ccccc2c2cc(NC(=O)c3cc(OC)c(OC)c(OC)c3)ccc21 | . | . | 19 | . | . | . | .
Cc1ccc(S(=O)(=O)NCc2ccccc2)cc1C(=O)N(C)CC(=O)Nc1c(Cl)cccc1Cl | . | . | . | . | . | . | /
CN(C)C(=C(C#N)C#N)N1CCN(c2ccc(Cl)cc2)CC1 | . | . | . | . | . | . | /
CCCOc1ccc(C2Nc3cccc4cccc(c34)N2)cc1 | . | . | 25.5 | 49.4 | . | . | .
O=C(CCc1ccc(Oc2cc([N+](=O)[O-])cc([N+](=O)[O-])c2)cc1)Nc1cccc(Cl)c1 | . | . | 28 | . | . | . | .
CCCSc1nnc(NC(=O)c2sc3nc(-c4cccs4)ccc3c2N)s1 | . | . | 22 | 42 | . | . | .
